The list is not random: actives were taken first. Their share in the collection is about 1.8%.
CHRM4 antagonist: blocks acetylcholine activation of human M4 receptor | P08173 | AID 624125 | CHO-hM4 cells, ACh EC80, Fluo-8 calcium fluorescence | inhibition, % at 3 µM | hit rate 0.73% among 360,000;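 active means inhibition above its plate's cutoff, the mean inhibition of sample wells plus 3 SD, cut at about 27% in these data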;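 further: 0% = acetylcholine EC80 with DMSO and 100% = DMSO without agonist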
M5 ag: CHRM5 agonism in calcium assay; P08912; hit rate 0.19% among 360,000; activation, % at 3 µM; AID 624037; CHO-K1 hM5 cells, Fluo-8 calcium fluorescence; 0% DMSO wells, 100% maximal acetylcholine response;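 active means activation above the run's mean over test compounds plus 3 SD, cut at about 23% in these data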;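 further: signal is peak over basal fluorescence ratio across the kinetic read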
Target sequence (P08912 whole entry, looked up): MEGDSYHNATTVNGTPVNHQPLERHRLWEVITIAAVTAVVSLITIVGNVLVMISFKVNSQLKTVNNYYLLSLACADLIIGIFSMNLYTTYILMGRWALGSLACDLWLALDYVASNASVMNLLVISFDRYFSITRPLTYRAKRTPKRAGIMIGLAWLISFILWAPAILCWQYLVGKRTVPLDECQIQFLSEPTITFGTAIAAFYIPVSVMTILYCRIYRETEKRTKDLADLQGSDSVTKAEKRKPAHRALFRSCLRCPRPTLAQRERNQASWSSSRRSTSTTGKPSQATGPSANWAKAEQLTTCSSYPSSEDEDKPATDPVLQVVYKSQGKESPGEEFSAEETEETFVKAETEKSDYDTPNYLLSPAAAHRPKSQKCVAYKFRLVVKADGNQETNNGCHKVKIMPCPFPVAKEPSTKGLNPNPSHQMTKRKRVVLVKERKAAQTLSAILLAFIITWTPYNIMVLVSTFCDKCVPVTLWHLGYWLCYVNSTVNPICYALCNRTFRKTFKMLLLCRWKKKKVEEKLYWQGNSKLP
M5 antag: blocks acetylcholine activation of human M5 receptor; CHO-hM5 cells, Fluo-8 calcium fluorescence, ACh EC80; P08912; inhibition, % at 3 µM; AID 624040; hit rate 0.59% among 360,000;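 active means inhibition above a per-plate cutoff, the mean of that plate's test compounds plus 3 SD, cut at about 27% in these data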;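 further: 0% = acetylcholine EC80 with DMSO and 100% = DMSO without agonist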
CHRM5 PAM: potentiates acetylcholine response at human M5 receptor; P08912; CHO-K1 hM5, Fluo-8 calcium, ACh EC20 PAM; 0% = ACh EC20, 100% = ACh EC100; activation, % at 3 µM; hit rate 0.3% among 360,000;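 active means activation above the run cutoff, the mean activation of all test compounds plus 3 SD, cut at about 18% in these data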
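System – CHO-K1 hM5 cells · Compound – 3 µM, single dose · Incubation – compound preincubation 140 s before EC20 acetylcholine addition · Technique – Fluo-8 calcium fluorescence · Measure – Max/basal fluorescence ratio as % of EC20–EC100 ACh window · Benchmarks – low control EC20 acetylcholine (0%), high control EC100 acetylcholine (100%) · Replication – singlicate, one well per test compound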
M4 ag: agonists of human muscarinic M4 receptor (CHRM4) | AID 624127 | P08173 | CHO-K1 hM4/Gqi5, Fluo-8 calcium fluorescence; vehicle 0%, full acetylcholine response 100% | hit rate 0.14% among 360,000 | activation, % at 3 µM;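 active means activation above the run mean over all test wells plus 3 SD, cut at about 32% in these data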;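 further: peak over basal fluorescence ratio per well then scaled between controls; 0% = DMSO wells and 100% = acetylcholine at EC100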
CHRM4 PAM: potentiates acetylcholine response at human M4 receptor; hit rate 0.4% among 360,000; P08173; CHO-K1 hM4/Gqi5, Fluo-8 calcium fluorescence, ACh EC20; 0% = ACh EC20, 100% = maximal ACh; activation, % at 3 µM;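 active means activation above its plate's cutoff, the mean activation of sample wells plus 3 SD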
Starred values were filed as active, the others as inactive.

SMILES	CHRM4 antagonist	M5 ag	M5 antag	CHRM5 PAM	M4 ag	CHRM4 PAM
O=C(COC(=O)c1cccnc1)Nc1ccc2c(c1)OCO2	2	-2	1	2	1	4
CCCS(=O)(=O)n1nc(-c2ccc(OC)cc2)cc1N	31*	-1	8	-8	1	-14
Oc1ccccc1Oc1ncc(Br)c(Cl)n1	-1	-8	-4	4	-1	5
O=C1N=c2ccccc2=C1c1sc(NS(=O)(=O)Cc2ccccc2)nc1O	5	0	2	4	0	-10
COc1ccc(-c2csc(NC(=O)c3ccccc3NS(=O)(=O)c3ccc(F)c(F)c3)n2)cc1	12	1	42*	-36	13	-22
COc1ccccc1N1CCN(c2nc(-c3ccccc3)cc(C(F)(F)F)n2)CC1	-4	-1	-20	27*	1	10
COc1cc(OC)c(C(=O)OCC(=O)NCC2CCCCC2)cc1OC	3	3	0	-1	1	1
Cc1cc(NC(=O)CSCC(=O)N(C)Cc2ccc(Cl)cc2Cl)no1	-10	4	0	1	3	1
CCCN(CCC)Cc1c(C(=O)N/N=C/c2ccco2)nnn1-c1nonc1N	0	-4	27*	-8	1	3
CC[n+]1ccccc1/C=C1\Sc2ccc(C)cc2N1C	-10	-1	0	1	0	3
O=C(O)c1cnn(-c2ccccc2)c1-c1ccccc1	-7	2	-19	19*	0	4
O=C(COC(=O)/C=C/c1ccccc1)Nc1ccc2c(c1)OCCO2	-19	-1	7	-3	0	27*
Cc1ccc(OCc2ccc(C(=O)NNC(=S)NCC3CCCO3)o2)c([N+](=O)[O-])c1 (centres undefined)	-3	-1	-22	19*	2	5
COc1ccc(Nc2nc(Nc3ccc(OC)cc3)nc(-n3[nH]c(=O)c(C)c3C)n2)cc1	28*	-3	31*	-17	10	-9
CCOC(=O)c1oc2ccc(CNC3CCCCC3)c(Cl)c2c1C	55*	-4	-6	-8	8	-17
O=c1c(O)c(-c2ccc(O)c(O)c2)oc2cc(O)cc(O)c12	-14	10	-15	21*	1	14
COc1ccc(-n2nc3c(c2NC(=O)c2ccc(Br)o2)CS(=O)(=O)C3)cc1	6	-3	4	-1	4	24*
Cc1nc(SCC(=O)N(CC(C)C)C2CCS(=O)(=O)C2)c2c(C)c(C)sc2n1 (centres undefined)	-13	-5	5	-1	1	17
CC1=NOC(=O)/C1=C\c1ccc(-c2ccc(Br)cc2)o1	34*	-5	31*	-17	10	-11
C=CCNC(=O)Nc1ccc(Cl)cn1	-5	0	-1	1	0	21*
CC(C)CC1=NN2C(=N)/C(=C\c3coc4ccccc4c3=O)C(=O)N=C2S1	9	158*	48*	-25	63*	-23
O=C(c1cccc(S(=O)(=O)N2CCOCC2)c1)N1CCC(Cc2ccccc2)CC1	-19	1	1	-2	5	5
Cc1nnc(SCC(=O)Nc2cccc(S(=O)(=O)N(C)c3ccccc3)c2)s1	25	8	31*	-18	13	-8
CCOc1cc(CNCCSc2nnnn2C)cc(Br)c1OCc1ccc(F)cc1	28*	-1	25	-21	22	-14
Cc1ccc(N(CC(=O)NCCc2ccccc2)C(=O)c2csnn2)cc1	12	-2	6	-2	1	1
SMILES	CHRM4 antagonist	M5 ag	M5 antag	CHRM5 PAM	M4 ag	CHRM4 PAM
COc1ccc(-c2nnc(SCC(=O)NCC3CCCO3)o2)cc1 (centres undefined)	3	-5	8	3	0	-1
CCC(CCC(=O)NNC(=O)Cc1ccc([N+](=O)[O-])cc1)C(=O)O (centres undefined)	0	0	9	0	0	-4
COc1ccc(Cc2c(C(C)(C)C)nc3c(C)cc(Br)cn23)c(C)c1	4	-1	0	-1	2	-8
O=C(CN1C(=O)NC2(CCCC2)C1=O)OCC(=O)c1cccc(Cl)c1	-5	4	0	3	2	5
CCc1c(-c2ccc(Cl)cc2)ncn1Cc1cccc(-c2ccccc2)c1	-1	-5	-4	-7	2	-7
Cc1ccc(CN(C)C(=O)C2CCC(=O)N(C3CCCCCC3)C2)cc1 (centres undefined)	0	-3	8	1	1	0
CCN(CC)C(=O)Cn1cc(C(=O)C(=O)N(C)C2CCN(C)CC2)c2ccccc21	-4	-4	6	2	0	17*
Cc1c(CCOC(=O)c2cc([N+](=O)[O-])cc([N+](=O)[O-])c2)sc[n+]1CC(=O)c1ccc(Br)cc1	29*	-11	2	0	0	-17
CCOC(=O)c1csc(-c2ccc(OC)c(OC)c2)n1	-10	1	12	-4	1	-1
CCNC(=O)c1cc2c(c(-c3cccc(-c4ccccc4F)c3)n1)[C@@H](CCO)N(C(=O)CC)C2	-3	1	0	-1	9	-1
Cc1ccccc1Nc1nnc(SCC(=O)c2c(N)n(C3CC3)c(=O)[nH]c2=O)s1	-3	2	1	0	1	-1
NCC/C=C1/c2ccccc2CSc2ccccc21	23	-13	34*	-43	7	-14
CC1CCN(C(=O)c2cccc(S(=O)(=O)N3CCCCC3)c2)CC1	-11	2	-5	-4	3	9
COc1cccc(OC(=O)c2cc3ccccc3oc2=O)c1	-17	-4	-7	19*	1	18*
CC1=C(C(=O)N(C(C)C)C(C)C)CC(CC(=O)NCCCN(C)C)C(=O)N1CCCN1CCCC1=O (centres undefined)	-4	3	1	3	2	4
CCNC(=O)COC(=O)c1sccc1C	-2	0	11	-5	0	-7
